Reference: ChEMBL document CHEMBL3244227, “Hexofuranosyladenine nucleosides as substrates and inhibitors of calf intestinal adenosine deaminase” (J Med Chem, 1979)
Calls of active or inactive are those of the source. The rule behind the calls is not given here.

Tested on: not listed separately
Assay: Inhibition of calf intestinal adenosine deaminase type 1 by spectrophotometric assay
Parameters: species or system Bos taurus
Details: not given
How it was run: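 Commercial calf intestinal adenosine deaminase (type I) was assayed with adenosine as substrate plus the analogue, both in 0.05 M phosphate buffer, pH 7.0, at 25 °C. Mode of inhibition and Ki were derived from the kinetics.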

Row | Ki | Structure (SMILES)
1 | Not Active | Nc1ncnc2c1ncn2[C@H]1O[C@@H]([C@H](O)CO)[C@@H](O)[C@@H]1O

Same assay, conditions: read-out: Ki

Row | Ki | Structure (SMILES)
2 | 180 µM | Nc1ncnc2c1ncn2[C@@H]1O[C@H]([C@@H](O)CO)[C@H](O)[C@H]1O
3 | 120 µM | Nc1ncnc2c1ncn2[C@@H]1O[C@@H]([C@@H](O)CO)[C@@H](O)[C@H]1O
4 | 240 µM | Nc1ncnc2c1ncn2[C@H]1O[C@H]([C@H](O)CO)[C@H](O)[C@@H]1O
5 | 670 µM | Nc1ncnc2c1ncn2[C@@H]1O[C@H]([C@H](O)CO)[C@H](O)[C@@H]1O
6 | 120 µM | Nc1ncnc2c1ncn2[C@H]1O[C@H]([C@@H](O)CO)[C@H](O)[C@@H]1O

Species on record: Bos taurus
Assay: Activity at calf intestinal adenosine deaminase type 1 by spectrophotometric assay
Details: not given

Row | Structure (SMILES) | Km | Vmax
7 | C[C@H](O)[C@@H]1O[C@@H](n2cnc3c(N)ncnc32)[C@H](O)[C@@H]1O | 670 µM | 0.326 µmol/min/mg
8 | C[C@@H](O)[C@@H]1O[C@@H](n2cnc3c(N)ncnc32)[C@H](O)[C@@H]1O | inactive | inactive
9 | C[C@@H](O)[C@@H]1O[C@@H](n2cnc3c(N)ncnc32)[C@H](O)[C@H]1O | 230 µM | 0.105 µmol/min/mg
10 | C[C@H](O)[C@H]1O[C@@H](n2cnc3c(N)ncnc32)[C@H](O)[C@@H]1O | 21 µM | 61 µmol/min/mg
11 | Nc1ncnc2c1ncn2[C@@H]1O[C@H](CO)[C@@H](O)[C@H]1O | – | 220 µmol/min/mg
12 | C[C@H](O)[C@H]1O[C@@H](n2cnc3c(N)ncnc32)[C@H](O)[C@H]1O | 320 µM | 25 µmol/min/mg
13 | C[C@@H](O)[C@H]1O[C@@H](n2cnc3c(N)ncnc32)[C@H](O)[C@@H]1O | 78 µM | 0.792 µmol/min/mg
14 | C[C@H](O)[C@H]1O[C@H](n2cnc3c(N)ncnc32)[C@@H](O)[C@@H]1O | inactive | inactive
15 | C[C@@H](O)[C@H]1O[C@H](n2cnc3c(N)ncnc32)[C@@H](O)[C@@H]1O | inactive | inactive
16 | C[C@H](O)[C@@H]1O[C@H](n2cnc3c(N)ncnc32)[C@@H](O)[C@@H]1O | inactive | inactive
17 | C[C@@H](O)[C@@H]1O[C@H](n2cnc3c(N)ncnc32)[C@@H](O)[C@@H]1O | inactive | inactive

Next, values leading:

Row | Km | Vmax | Structure (SMILES)
18 | 260 µM | 0.178 µmol/min/mg | Nc1ncnc2c1ncn2[C@@H]1O[C@H]([C@@H](O)CO)[C@H](O)[C@H]1O
19 | 280 µM | 0.092 µmol/min/mg | Nc1ncnc2c1ncn2[C@@H]1O[C@@H]([C@@H](O)CO)[C@@H](O)[C@H]1O
20 | inactive | inactive | Nc1ncnc2c1ncn2[C@H]1O[C@@H]([C@H](O)CO)[C@@H](O)[C@@H]1O
